MT stabilizer – microtubule stabilizers in HeLa cells, primary screen, imaging, high-content imaging. HeLa tubulin immunostaining HCS, 24 h; share of cells brighter than vehicle mean+2SD. % tubulin-high responders, % at 10 µM. actives 0.83% (n = 200,000);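 active = plate Z-score above 3 for both tubulin-high and condensed-nucleus cell shares, with cell loss under 80%, at 10 µM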;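 also: anti alpha tubulin signal scored within the nucleus-defined area of each cell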
b-catenin transl – modulators of beta-catenin nuclear translocation, primary screen, imaging, HeLa cells, immunofluorescence, high-content | actives 0.3% (n = 190,000) | nuclear translocation activity, % at 5 µM;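 active = nuclear translocation activity above 50% at 5 µM, with a well cell count of 50 or more; inconclusive = wells under 50 cells across six images, flagged as toxic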;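 also: per-cell ratio of nuclear to cytoplasmic median beta-catenin stain intensity; plate controls were DMSO negative control for no effect and GSK-3 inhibitor IX positive control for full effect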
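Technique: fluorescence imaging of beta-catenin antibody stain plus DAPI / Material: human HeLa cell line / Incubation: compound treatment 24 h, 37°C, 5% CO2 / Read-out basis: % activation of per-cell nuclear versus cytoplasmic median beta-catenin signal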
Lmaj promast – Leishmania major promastigote growth inhibition, primary screen. Leishmania major promastigotes, resazurin fluorescence viability. inhibition, % at 10 µM. actives 9% (n = 200,000); in the data active = inhibition above about 50%;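 also: promastigotes grown with compound for 44 hours at 28 °C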
Autophagy HCS – autophagy modulators in MEF cells, primary screen, imaging, high-content, MEF GFP-LC3; actives 0.98% (n = 190,000); calls only at 10 µM (by protocol); MEF GFP-LC3 puncta imaging; test concentration mostly 10 µM;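 active = percentage of spot-positive cells more than 3 SD above its plate mean, without a fluorescence outlier flag or 80% toxicity; inconclusive = no clear call, values can overlap the other calls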;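 also: spot-positive cell cutoff set from DMSO-treated cells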
CHOP inhibitor – inhibitors of CHOP promoter induction, primary screen, cell-based, unfolded protein response, luciferase reporter. AID 2732, 2010. CHO-K1 CHOP-promoter luciferase, tunicamycin-induced, 15-18 h. inhibition, % at 10 µM. actives 3.8% (n = 220,000);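 active = compounds that reduced the stress-induced luciferase reporter signal by more than about 70% of percent inhibition, limit read from the data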;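 also: 0% = tunicamycin plus vehicle and 100% = wells without tunicamycin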
Dynein cargo inh – inhibitors of GR-EGFP nuclear translocation, primary screen, dynein cargo transport inhibitor project, imaging, high-content, 3617.4 mouse cells; test concentration mostly 20 µM; stimulated with dexamethasone, 1 µM; active compounds read low; z-score, hits read low; actives 0.47% (n = 220,000); AID 1381, 2008;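 active = plate z-score of nuclear minus cytoplasmic receptor signal below a set negative limit, without overly bright fluorescence or cell loss, cut at about -3.5 in these data, passing the limit was not always enough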;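 also: z-score of nuclear minus cytoplasmic ring GR-EGFP intensity difference per well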
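Buffer or medium: tet-free, stripped-serum medium; reagent: dexamethasone at 1.0 µM final, 30 min; incubation: 48 h induction, 1 h compound, 30 min dex at 37 °C; measured by: formaldehyde fixation, Hoechst nuclear stain, 10x automated fluorescence imaging; read-out: nuclear-to-cytoplasmic GR-EGFP distribution per well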
* marks the source's active call; other numbers are inactive results; i = inactive; u = inconclusive; x = not tested or not shown; + = active, no number. Shown are actives, neighbours in structure and some others; about 12% of the full set was active somewhere.

SMILES	MT stabilizer	b-catenin transl	Lmaj promast	Autophagy HCS	CHOP inhibitor	Dynein cargo inh
Cc1ccccc1CCN(C(=O)CN1C(=O)c2ccccc2S1(=O)=O)C(C(=O)NCC1CCCO1)c1ccncc1 (stereo unspecified)	1.2	-0.7	59.9*	i	0.2	0.0395
CCOc1cc(CNCCO)cc(Br)c1OCc1ccccc1	2.4	0.2	75.3*	i	-8.8	-0.653
CCOC(=O)C1CCN(CCC(=O)Nc2cccc(Cl)c2)CC1	5.0	-1.7	93.2*	i	22.0	-0.18
C=CCOc1ccc(C2C(C#N)=C(N)N(Nc3ccccc3)C3=C2C(=O)CCC3)cc1OC (stereo unspecified)	39.5*	0.5	96.2*	i	0.3	0.0748
CN(C)CCCOC(=O)c1sc2ccccc2c1Cl	2.0	0.5	58.8*	i	27.1	-0.918
COc1ccc(CCN(Cc2cccs2)S(=O)(=O)c2ccc(S(=O)(=O)N3CCCCCC3)cc2)cc1OC	4.2	-0.2	-1.8	i	20.4	-0.627
CCCCC(c1nnnn1CCOC)N1CCN(Cc2ccccc2)CC1 (stereo unspecified)	3.8	-0.5	2.7	i	10.1	-1.1
Cc1ccc(CN2C3=NCCCN3c3ccccc32)cc1	2.0	-4.7	6.5	i	12.2	1.78
C=CCOc1ccc(C=Nc2ccc(C)c(Cl)c2)c(O)c1	3.3	0.2	-6.1	i	28.2	-0.701
O=C(NCc1ccc2c(c1)OCO2)C1CCCN1S(=O)(=O)c1ccc(Cl)cc1 (stereo unspecified)	3.0	0.3	-2.5	i	-5.2	-0.214
NCCCCCc1nnc(SCc2ccccc2Cl)o1	3.0	-0.9	98.8*	i	65.7	-0.118
CCOC(=O)Nc1sc(C)nc1-c1ccccc1	2.8	-5.2	-0.3	i	18.9	-1.22
CCOC(=O)N1CCC(NC(=O)c2cc3c(-c4cccc(OC)c4)nn(C)c3s2)CC1	7.7*	-0.4	3.4	i	10.6	-0.974
CCN(c1ccc(NC(=O)CCNC(=O)c2ccco2)cc1)C(C)C	1.3	1.4	54.3*	i	-12.1	0.728
Cc1cc2c(cc1C)CSC(c1ccccc1OC(=O)C(C)C)SC2	1.9	0.6	-0.8	i	71.8*	1.01
Fc1ccc(COc2cccc(CNCc3ccncc3)c2)cc1	3.1	1.6	95.7*	i	40.2	-0.313
O=C(/C=C/c1ccc(Br)cc1)NC1CCCCCC1	0.3	-0.4	-4.0	i	29.0	-0.206
OCCNCCCOc1ccc(Cl)cc1Br	1.5	0.5	86.7*	i	-10.3	-0.641
Cc1ccc(N/C=C/C(=O)c2sc(-c3ccccc3)nc2C)cc1	51.2*	0.8	-4.5	i	6.2	0.631
CCc1nnc(NC(=O)c2ccncc2)s1	3.0	-6.4	-4.0	i	10.4	-1.2
COc1ccc(CN2CCCC(C(=O)c3ccc(Cl)cc3)C2)cc1Cn1cccn1 (stereo unspecified)	2.4	2.1	95.9*	i	30.5	-0.685
O=S(=O)(NCc1ccccc1)c1ccc(S(=O)(=O)N(Cc2ccccn2)Cc2ccco2)cc1	3.1	-0.4	-5.1	i	24.2	-0.585
CCOC(=O)N1CCN(C(=O)c2cc3c(s2)-c2ccccc2OC3)CC1	6.5	3.9	-5.9	x	-14.8	1.52
C=CCNc1nc2c(c(=O)[nH]c(=O)n2C)n1CCCCC	4.1	x	-2.6	i	71.0*	0.237
O=c1oc2ccccc2cc1-c1nc2c(s1)CCc1ccccc1-2	2.6	x	-3.4	+	3.4	-2.59
SMILES	MT stabilizer	b-catenin transl	Lmaj promast	Autophagy HCS	CHOP inhibitor	Dynein cargo inh
CC1=[N+]([O-])C(C)(C)C(c2ccc(Br)cc2)=[N+]1[O-]	1.1	1.1	15.4	i	42.6	-0.602
CC(/C=C1\N=C(SCc2ccccc2Cl)SC1=O)=C\c1ccccc1	2.4	x	-12.2	i	75.8*	-1.01
Cc1ccc(N(C(=O)c2cccs2)C2C=CS(=O)(=O)C2)cc1 (stereo unspecified)	9.1	x	-5.2	i	7.9	-0.833
COc1ccc(-c2cc(C(F)F)n3ncc(C(=O)N4CCc5ccccc5C4)c3n2)cc1	2.2	-1.5	39.0	i	51.0	-0.879
C/C(=N\NC(=O)c1ccc(Cl)c(S(=O)(=O)Nc2ccccc2Cl)c1)c1ccncc1	3.1	-3.0	1.0	i	-13.0	0.0988
Cc1ccc(CC(=O)Nc2ncc([N+](=O)[O-])s2)cc1	2.6	0.4	15.8	i	1.1	0.799
CCc1ccccc1NC(=O)/C(C#N)=C\c1ccc(Sc2ccccc2)o1	1.0	-0.9	-3.6	i	-25.4	0.0674
CCOc1ccc2oc(C(=O)NC3CCN(Cc4ccccc4)CC3)c(C)c2c1	1.0	-0.3	82.6*	i	15.7	-0.469
COc1ccccc1NC(=O)N(Cc1cccs1)Cc1cc2cc3c(cc2[nH]c1=O)OCO3	6.2	0.0	7.0	i	-51.0	-1.1
S=C(c1ccc(N2CCCC2)cc1)N1CCCCC1	2.8	x	87.9*	i	-11.8	-0.000762
COc1ccc(/C=C/C(=O)Nc2cc(S(=O)(=O)N3CCCCC3)ccc2N2CCCCC2)cc1OC	4.0	x	96.6*	i	26.6	-0.427
COc1cc([N+](=O)[O-])ccc1NC(=O)Nc1nc2c(s1)CCCC2	2.0	-0.4	11.1	i	73.0*	0.133
C=CCOc1c(Cl)cc(CNc2ccc(C)c(Cl)c2)cc1OC	17.7*	145.6*	8.5	i	20.9	0.208
Cc1ccc2nc(N(CCCN(C)C)C(=O)c3cc4ccccc4oc3=O)sc2c1	1.7	x	67.2*	i	49.9	-0.521
O=C(c1ccc(CNc2c(N3CCCC3)c(=O)c2=O)cc1)N1CCc2ccccc2C1	6.1	-0.3	-2.2	x	27.2	-0.141
COC(=O)C1=CN(C(C)C)C=C(C(=O)OC)C1c1cc2c(cc1Br)OCO2	1.5	-0.7	99.9*	i	-13.7	-0.246
COc1ccc(F)cc1C(=O)C1CCCN(Cc2cccn2-c2cccnc2)C1 (stereo unspecified)	1.8	-0.2	74.0*	i	6.1	0.357
C[n+]1ccccc1N1CCN(c2ccccc2Cl)CC1	1.9	-0.1	48.4	i	13.6	-0.779
C/C(=C\c1ccccc1)C(=O)NCc1ccco1	3.0	-4.0	-1.6	i	-8.3	0.437
Cc1nc2ccccc2n1CC(=O)N1CC(=O)Nc2ccccc21	1.7	-4.8	-5.2	i	21.0	0.201
COc1ccc(N(C(=O)C(C)C)S(=O)(=O)c2cccs2)cc1	1.1	x	80.2*	i	12.6	-0.955
O=C(CSc1nncn1-c1ccccc1)Nc1cccc(S(=O)(=O)N2CCCCC2)c1	2.7	x	62.6*	i	33.6	-1.1
CCOc1ccccc1-n1c(=S)sc2c(=O)n(-c3ccccc3)c(=S)[nH]c21	2.8	-0.8	-4.1	i	5.7	-0.0441

Assay outcomes deposited in PubChem by several laboratories.
